Source: ChEMBL document CHEMBL3045113, “Inhibition of plant-pathogenic bacteria by short synthetic cecropin A-melittin hybrid peptides” (Appl Environ Microbiol, 2006)
Values after ≈ are worked out from the molar mass of the structure shown. Active and inactive are the calls of the source. No cut-off for these calls is given here. *1 amine or outer side, *2 acyl side, *3 side chain or, on linkers, in order; H or OH if unused. Where a SMILES comes first, the peptide text is derived from it. [ ]: non-standard residue; d: D form. The star is where a group is joined. X1 = O=C([C@H](Cc1c[nH]c2ccccc12)N(Cc1ccccc1)[*:1])[*:2]; Palmitoyl = CCCCCCCCCCCCCCCC(=O)*; Tos = Cc1ccc(S(=O)(=O)*)cc1; Bz = O=C(c1ccccc1)*

What was measured:
Erwinia amylovora [1] = assay: Antibacterial activity against Erwinia amylovora PMV6076 at 25 to 750 uM after 48 hr by broth dilution method; assay type: functional, organism-based
Method in brief: (§1)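 Broth microdilution in tryptic soy broth with bacteria from a 10⁸ CFU/ml suspension. Final peptide levels were 750 down to 25 μM, or 250 to 3.12 μM for cecropin A. Plates were held at 25°C with OD600 read hourly for 48 h, in duplicate wells, and the run was repeated twice. MIC is the lowest concentration with no growth at 48 h.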

[2] = system: Pseudomonas syringae pv. syringae; assay: Antibacterial activity against Pseudomonas syringae pv. syringae EPS94 at 25 to 750 uM after 48 hr by broth dilution method; assay type: functional, organism-based; method in brief: as §1
Xanthomonas vesicatoria [3] = assay: Antibacterial activity against Xanthomonas vesicatoria 2133-2 at 25 to 750 uM after 48 hr by broth dilution method; assay type: functional, organism-based; method in brief: as §1
[4] = Hemolytic activity against Homo sapiens (human) RBC assessed as hemoglobin release after 1 hr; assay type: ADME, cell-based, Erythrocyte; settings: red blood cells, read-out: HD50
Method in brief: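 Fresh EDTA-anticoagulated human blood was washed in Tris buffer (10 mM Tris, 150 mM NaCl, pH 7.2) and used as a 5% suspension. Equal volumes of cells and peptide at 800 to 12.5 μM were shaken for 1 h at 37°C, then centrifuged. Supernatant A540 was taken relative to buffer and a melittin full-lysis control. HD50 was derived by probit fit.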

Xanthomonas vesicatoria [5] = assay: Antibacterial activity against Xanthomonas vesicatoria 2133-2 after 48 hr by broth dilution method; assay type: functional; settings: 2133-2, 48 h; method in brief: as §1
[6] = system: Pseudomonas syringae pv. syringae; assay: Antibacterial activity against Pseudomonas syringae pv. syringae EPS94 assessed as growth inhibition after 48 hr; assay type: functional; settings: EPS94, 48 h, read-out: ED50 (the source's name)
Method in brief: (§2)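 Growth was read as OD600 every hour for 48 h at 25°C in tryptic soy broth across a peptide dilution series, in duplicate, repeated twice. Growth is the area under the curve, and inhibition is given as % of the water control. ED50 comes from a probit-dose model fitted by nonlinear least squares.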

Erwinia amylovora [7] = assay: Antibacterial activity against Erwinia amylovora PMV6076 after 48 hr by broth dilution method; assay type: functional; settings: PMV6076, 48 h; method in brief: as §1
Erwinia amylovora [8] = assay: Antibacterial activity against Erwinia amylovora PMV6076 assessed as growth inhibition after 48 hr; assay type: functional; settings: PMV6076, 48 h, read-out: ED50 (the source's name); method in brief: as §2
[9] = system: Pseudomonas syringae pv. syringae; assay: Antibacterial activity against Pseudomonas syringae pv. syringae EPS94 after 48 hr by broth dilution method; assay type: functional; settings: EPS94, 48 h; method in brief: as §1
Xanthomonas vesicatoria [10] = assay: Bactericidal activity against Xanthomonas vesicatoria 2133-2 assessed as decrease in survival at 5 uM after 48 hr; assay type: functional, organism-based
Method in brief: (§3)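 LB broth cultures at 4 × 10⁶ CFU/ml were exposed to 5 μM peptide. Samples taken every 30 min over 3 h were diluted 10-fold and plated on LB agar. Colonies were counted after 48 h at 25°C, and survival is expressed as % of the starting count.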

Erwinia amylovora [11] = assay: Bactericidal activity against Erwinia amylovora PMV6076 assessed as decrease in survival at 5 uM after 48 hr; assay type: functional, organism-based; method in brief: as §3
[12] = Stability of the compound in tris buffer at pH 7.6 at 50 ug/ml after 45 min by HPLC method in presence of proteinase K; settings: pH 7.6, 0.75 h
[13] = system: Pseudomonas syringae pv. syringae; assay: Bactericidal activity against Pseudomonas syringae pv. syringae EPS94 assessed as decrease in survival at 5 uM after 48 hr; assay type: functional, organism-based; method in brief: as §3
Xanthomonas vesicatoria [14] = assay: Antibacterial activity against Xanthomonas vesicatoria 2133-2 assessed as growth inhibition after 48 hr; assay type: functional; settings: 2133-2, 48 h, read-out: ED50 (the source's name); method in brief: as §2
Xanthomonas vesicatoria [15] = assay: Bactericidal activity against Xanthomonas vesicatoria 2133-2 assessed as decrease in survival at 5 uM after 90 min; assay type: functional, organism-based; method in brief: as §3

| Compound | MIC (Xanthomonas vesicatoria [5]) [µM] | MIC (Erwinia amylovora [7]) [µM] | MIC [9] [µM] | Stability [12] | Activity (Erwinia amylovora [1]) | Activity [2] | Activity (Xanthomonas vesicatoria [3]) | HC50 at 1 h [4] [µM] | EC50 [6] [µM] | EC50 (Erwinia amylovora [8]) [µM] | Activity (Xanthomonas vesicatoria [10]) | Activity (Erwinia amylovora [11]) | Activity [13] | EC50 (Xanthomonas vesicatoria [14]) [µM] | Activity (Xanthomonas vesicatoria [15]) |
| --- | --- | --- | --- | --- | --- | --- | --- | --- | --- | --- | --- | --- | --- | --- | --- |
| CC[C@H](C)[C@H](NC(=O)[C@H](CCCCN)NC(=O)[C@H](CCCCN)NC(=O)[C@H](Cc1ccccc1)NC(=O)[C@H](CC(C)C)NC(=O)[C@H](CCCCN)NC(=O)[C@@H](N)CCCCN)C(=O)N[C@@H](CC(C)C)C(=O)N[C@@H](CCCCN)C(=O)N[C@@H](CCCCN)C(=O)N[C@@H](CC(C)C)C(N)=O |  |  |  |  | inactive | inactive | inactive |  |  |  |  |  |  |  |  |
| H-FKLFKKILKVL-NH2 |  |  |  |  | inactive | inactive | inactive |  |  |  |  |  |  |  |  |
| CC[C@H](C)[C@H](NC(=O)[C@H](CCCCN)NC(=O)[C@H](CCCCN)NC(=O)[C@H](Cc1ccccc1)NC(=O)[C@H](CC(C)C)NC(=O)[C@H](CCCCN)NC(=O)[C@@H](N)CCCCN)C(=O)N[C@@H](CC(C)C)C(=O)N[C@@H](CCCCN)C(=O)N[C@H](C(=O)N[C@@H](CC(C)C)C(N)=O)C(C)C [KKLFKKILKVL-NH2] | 12 (≈ 16.3 µg/mL) | 5 (≈ 6.78 µg/mL) | 2 (≈ 2.71 µg/mL) | Unstable |  |  |  | 334 | 1.6 | 4.3 | Active | Active | Active | 7.3 |  |
| CCCCCCCCCCCCCCCC(=O)N[C@@H](Cc1c[nH]c2ccccc12)C(=O)N[C@@H](CCCCN)C(=O)N[C@@H](CC(C)C)C(=O)N[C@@H](Cc1ccccc1)C(=O)N[C@@H](CCCCN)C(=O)N[C@@H](CCCCN)C(=O)N[C@H](C(=O)N[C@@H](CC(C)C)C(=O)N[C@@H](CCCCN)C(=O)N[C@H](C(=O)N[C@@H](CC(C)C)C(N)=O)C(C)C)[C@@H](C)CC (Palmitoyl-WKLFKKILKVL-NH2) | 25 (≈ 41.3 µg/mL) | 50 (≈ 82.7 µg/mL) | 50 (≈ 82.7 µg/mL) |  |  |  |  | 6 | 56.8 | 60 |  |  |  | 14.7 |  |
| H-WKLFKKILKKL-NH2 |  |  |  |  | inactive | inactive | inactive |  |  |  |  |  |  |  |  |
| H-YKLFKKILKVL-NH2 |  |  |  |  | inactive | inactive | inactive |  |  |  |  |  |  |  |  |
| H-WKLFKKILKVL-NH2 | 7 | 7 | 7 | Unstable |  |  |  | 104 | 5.5 | 5.5 | Active | Active | Active | 3.6 |  |
| H-LKLFKKILKVL-NH2 | 10 | 5 | 5 | Unstable |  |  |  | 190 | 3.2 | 4.3 | Active | Active | Active | 4.1 |  |
| CC[C@H](C)[C@H](NC(=O)[C@H](CCCCN)NC(=O)[C@H](CCCCN)NC(=O)[C@H](Cc1ccccc1)NC(=O)[C@H](CC(C)C)NC(=O)[C@H](CCCCN)NC(=O)[C@@H](N)Cc1c[nH]c2ccccc12)C(=O)N[C@@H](CC(C)C)C(=O)N[C@@H](CCCCN)C(=O)N[C@@H](Cc1ccc(O)cc1)C(=O)N[C@@H](CC(C)C)C(N)=O | 2 (≈ 2.96 µg/mL) | 2 (≈ 2.96 µg/mL) | 2 (≈ 2.96 µg/mL) |  |  |  |  | 42 | 2.7 | 3.2 |  |  |  | 2.3 |  |

More lines, main results first:

| MIC (Xanthomonas vesicatoria [5]) [µM] | MIC (Erwinia amylovora [7]) [µM] | MIC [9] [µM] | Stability [12] | Compound | Activity (Erwinia amylovora [1]) | Activity [2] | Activity (Xanthomonas vesicatoria [3]) | HC50 at 1 h [4] [µM] | EC50 [6] [µM] | EC50 (Erwinia amylovora [8]) [µM] | Activity (Xanthomonas vesicatoria [10]) | Activity (Erwinia amylovora [11]) | Activity [13] | EC50 (Xanthomonas vesicatoria [14]) [µM] | Activity (Xanthomonas vesicatoria [15]) |
| --- | --- | --- | --- | --- | --- | --- | --- | --- | --- | --- | --- | --- | --- | --- | --- |
| < 2 | 12 (≈ 18.8 µg/mL) | 12 (≈ 18.8 µg/mL) |  | CC[C@H](C)[C@H](NC(=O)[C@H](CCCCN)NC(=O)[C@H](CCCCN)NC(=O)[C@H](Cc1ccccc1)NC(=O)[C@H](CC(C)C)NC(=O)[C@H](CCCCN)NC(=O)[C@H](Cc1c[nH]c2ccccc12)NS(=O)(=O)c1ccc(C)cc1)C(=O)N[C@@H](CC(C)C)C(=O)N[C@@H](CCCCN)C(=O)N[C@H](C(=O)N[C@@H](CC(C)C)C(N)=O)C(C)C (Tos-WKLFKKILKVL-NH2) |  |  |  | 10 | 6.9 | 11.2 |  |  |  |  |  |
| < 2 | 5 | 5 |  | H-WKLFKKILKFL-NH2 |  |  |  | 32 | 1.9 | 1.3 |  |  |  |  |  |
| < 2 | 5 | 5 |  | H-WKLFKKILKWL-NH2 |  |  |  | 26 | 2.5 | 3 |  |  |  |  |  |
| 2 (≈ 3.01 µg/mL) | 7 (≈ 10.5 µg/mL) | 5 (≈ 7.53 µg/mL) |  | CC[C@H](C)[C@H](NC(=O)[C@H](CCCCN)NC(=O)[C@H](CCCCN)NC(=O)[C@H](Cc1ccccc1)NC(=O)[C@H](CC(C)C)NC(=O)[C@H](CCCCN)NC(=O)[C@H](Cc1c[nH]c2ccccc12)NCc1ccccc1)C(=O)N[C@@H](CC(C)C)C(=O)N[C@@H](CCCCN)C(=O)N[C@H](C(=O)N[C@@H](CC(C)C)C(N)=O)C(C)C (H-[X1]KLFKKILKVL-NH2) |  |  |  | 30 | 3.8 | 5 | Active | inactive | Active | 2.5 |  |
| 2 (≈ 2.81 µg/mL) | 2 (≈ 2.81 µg/mL) | 2 (≈ 2.81 µg/mL) | Stable | CC[C@H](C)[C@H](NC(=O)[C@H](CCCCN)NC(=O)[C@H](CCCCN)NC(=O)[C@H](Cc1ccccc1)NC(=O)[C@H](CC(C)C)NC(=O)[C@H](CCCCN)NC(=O)[C@@H](N)CCCCN)C(=O)N[C@@H](CC(C)C)C(=O)N[C@@H](CCCCN)C(=O)N[C@@H](Cc1ccccc1)C(=O)N[C@@H](CC(C)C)C(N)=O [KKLFKKILKFL-NH2] |  |  |  | 203 | 2.1 | 2.5 |  | Active | Active | 1.9 | Active |
| 2 | 10 | 7 | Unstable | Ac-WKLFKKILKVL-NH2 |  |  |  | 17 | 4.3 | 9 |  |  |  | 2 |  |
| < 2 | 15 (≈ 22.8 µg/mL) | 15 (≈ 22.8 µg/mL) | Unstable | CC[C@H](C)[C@H](NC(=O)[C@H](CCCCN)NC(=O)[C@H](CCCCN)NC(=O)[C@H](Cc1ccccc1)NC(=O)[C@H](CC(C)C)NC(=O)[C@H](CCCCN)NC(=O)[C@H](Cc1c[nH]c2ccccc12)NC(=O)c1ccccc1)C(=O)N[C@@H](CC(C)C)C(=O)N[C@@H](CCCCN)C(=O)N[C@H](C(=O)N[C@@H](CC(C)C)C(N)=O)C(C)C (Bz-WKLFKKILKVL-NH2) |  |  |  | 11 | 9.5 | 15.1 |  |  |  |  |  |
